Experiments:
Camphor 5-monooxygenase [1] = target: T1, Camphor 5-monooxygenase (Pseudomonas putida, UniProt P00183); test: Inhibition of wild type cytochrome P450cam expressed in Escherichia coli
T1 sequence (P00183 whole entry): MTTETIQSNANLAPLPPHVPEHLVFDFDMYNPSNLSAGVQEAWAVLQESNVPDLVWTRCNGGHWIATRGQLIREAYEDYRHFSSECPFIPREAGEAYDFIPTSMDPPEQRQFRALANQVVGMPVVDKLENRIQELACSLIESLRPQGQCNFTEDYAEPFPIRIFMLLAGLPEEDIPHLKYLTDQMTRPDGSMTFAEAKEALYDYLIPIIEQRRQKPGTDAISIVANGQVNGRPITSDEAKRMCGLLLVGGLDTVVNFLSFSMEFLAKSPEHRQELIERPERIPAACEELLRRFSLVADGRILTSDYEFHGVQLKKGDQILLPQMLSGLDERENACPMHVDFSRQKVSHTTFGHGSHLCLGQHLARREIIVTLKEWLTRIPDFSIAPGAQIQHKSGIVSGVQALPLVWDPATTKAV

Camphor 5-monooxygenase [2] = target: T2, Camphor 5-monooxygenase (Pseudomonas putida, UniProt P00183, L244A); test: Inhibition of L244A mutant cytochrome P450cam expressed in Escherichia coli
How it was run: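 Camphor-depleted enzyme at 20 nM in 100 mM potassium phosphate, with inhibitor at varying amounts added in DMSO (≤3% of volume). Incubated 15 min at 20 °C, then quenched with CH2Cl2 containing 2 mM β-thujone internal standard. Product/starting-material ratio was measured by GC to give turnover, and IC50 was fitted with a Langmuir isotherm.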

Camphor 5-monooxygenase [3] = target: T1, Camphor 5-monooxygenase; test: Inhibition of wild type cytochrome P450cam expressed in Escherichia coli at 1 mM
How it was run: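 Camphor-depleted enzyme in 100 mM potassium phosphate, with inhibitor at 1 mM added in DMSO (≤3% of volume). Incubated 15 min at 20 °C, then quenched with CH2Cl2 containing 2 mM β-thujone internal standard. Turnover was taken from the GC product/starting-material ratio and expressed as percent inhibition.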

Camphor 5-monooxygenase [4] = target: T1, Camphor 5-monooxygenase; test: Binding constant for wild type cytochrome P450cam expressed in Escherichia coli; details: read-out: Ks
How it was run: (§1)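 Camphor stripped from the enzyme by two elutions with 100 mM sodium phosphate over a size-exclusion column, leaving low-spin water-bound heme. 0.5 μM protein in 100 mM potassium phosphate at 37 °C, measured by difference UV spectroscopy. The 416 nm trough to 424 nm peak absorbance difference was fitted by nonlinear regression to ΔA = ΔAmax[I]/(Ks+[I]).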

Camphor 5-monooxygenase [5] = target: T2, Camphor 5-monooxygenase; test: Binding constant for L244A mutant cytochrome P450cam expressed in Escherichia coli; details: read-out: Ks; how it was run: as §1

c1cn(CC2CC2)cn1
IC50 (Camphor 5-monooxygenase [1]): 4 µM

CC(C)(C)Cc1cncn1C1CC1
IC50 (Camphor 5-monooxygenase [2]): 129 µM
inhibition at 1000 µM (Camphor 5-monooxygenase [3]): 80%

c1cn(CC2CCCCC2)cn1
IC50 (Camphor 5-monooxygenase [1]): 1.5 µM

CCCc1cncn1CC1CC1
IC50 (Camphor 5-monooxygenase [2]): 36 µM
inhibition at 1000 µM (Camphor 5-monooxygenase [3]): 60%

CCCc1cncn1C1CCCC1
IC50 (Camphor 5-monooxygenase [2]): 6.5 µM
inhibition at 1000 µM (Camphor 5-monooxygenase [3]): 60%

CCC(CC)Cn1ccnc1
IC50 (Camphor 5-monooxygenase [1]): 0.8 µM

CC(C)Cc1cncn1CC1CC1
IC50 (Camphor 5-monooxygenase [2]): 10.1 µM
inhibition at 1000 µM (Camphor 5-monooxygenase [3]): 20%

c1ccc(Cn2cncc2C2CC2)cc1
IC50 (Camphor 5-monooxygenase [2]): 41 µM
inhibition at 1000 µM (Camphor 5-monooxygenase [3]): 30%

c1ccc(Cn2ccnc2)cc1 [BENZYLIMIDAZOLE]
IC50 (Camphor 5-monooxygenase [1]): 16 µM

CC(=O)N1CCN(c2ccc(OC[C@@H]3CO[C@@](Cn4ccnc4)(c4ccc(Cl)cc4Cl)O3)cc2)CC1 [KETOCONAZOLE]
Kd (Camphor 5-monooxygenase [4]): 0.5 µM
Kd (Camphor 5-monooxygenase [5]): 0.6 µM
